Data from ChEMBL document CHEMBL3526095, “Characterization of the in vitro and in vivo metabolism and disposition and cytochrome P450 inhibition/induction profile of saxagliptin in human” (Drug Metab Dispos, 2012).

Assays:
[1] = Drug metabolism in human assessed as drug excretion in urine at 50 mg, po up to 12 hrs by liquid scintillation counting; assay type: ADME, organism-based; settings: in vivo
In short: (§1)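 Healthy males received a single 50-mg oral [14C]saxagliptin solution (91.5 µCi) after a 10-h fast. Urine collected 0–12 h, 12–24 h, then at 24-h intervals to 168 h; feces collected at 24-h intervals. Radioactivity counted by LSC: urine directly, feces as ~20% w/w homogenate combusted before counting. Result expressed as % of actual dose, based on syringe weights.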

[2] = Drug metabolism in human assessed as drug excretion in urine at 50 mg, po after 12 to 24 hrs by liquid scintillation counting; assay type: ADME, organism-based; settings: in vivo; in short: as §1
[3] = Drug metabolism in human assessed as drug excretion in urine at 50 mg, po after 24 to 48 hrs by liquid scintillation counting; assay type: ADME, organism-based; settings: in vivo; in short: as §1
[4] = Drug metabolism in human assessed as drug excretion in urine at 50 mg, po after 48 to 168 hrs by liquid scintillation counting; assay type: ADME, organism-based; settings: in vivo; in short: as §1
[5] = Drug metabolism in human assessed as total drug excretion in urine at 50 mg, po up to 168 hrs by liquid scintillation counting; assay type: ADME, organism-based; settings: in vivo; in short: as §1
[6] = Drug metabolism in human assessed as drug excretion in feces at 50 mg, po up to 24 hrs by liquid scintillation counting; assay type: ADME, organism-based; settings: in vivo; in short: as §1
[7] = Drug metabolism in human assessed as drug excretion in feces at 50 mg, po after 24 to 48 hrs by liquid scintillation counting; assay type: ADME, organism-based; settings: in vivo; in short: as §1
[8] = Drug metabolism in human assessed as drug excretion in feces at 50 mg, po after 48 to 72 hrs by liquid scintillation counting; assay type: ADME, organism-based; settings: in vivo; in short: as §1
[9] = Drug metabolism in human assessed as drug excretion in feces at 50 mg, po after 72 to 96 hrs by liquid scintillation counting; assay type: ADME, organism-based; settings: in vivo; in short: as §1
[10] = Drug metabolism in human assessed as drug excretion in feces at 50 mg, po after 96 to 144 hrs by liquid scintillation counting; assay type: ADME, organism-based; settings: in vivo; in short: as §1
[11] = Drug metabolism in human assessed as total drug excretion in feces at 50 mg, po up to 144 hrs by liquid scintillation counting; assay type: ADME, organism-based; settings: in vivo; in short: as §1
Liver microsome [12] = test: Drug metabolism in human liver microsomes assessed as formation of mono-hydroxylated metabolite at 10 uM after 1 hr by LC-MS/MS analysis in presence of NADPH; assay type: ADME
In short: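 Pooled HLM at 1 mg/ml protein, incubated with 10 µM [14C]saxagliptin and 1 mM NADPH in 100 mM phosphate buffer pH 7.4 at 37°C for 60 min. Quenched with ice-cold acetonitrile; supernatant analysed by LC-MS/MS and off-line radioanalysis.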

Liver microsome [13] = test: Drug metabolism in human liver microsomes assessed as formation of 5-hydroxy saxagliptin at 10 uM after 1 hr by LC-MS/MS analysis in absence of NADPH; assay type: ADME
Liver microsome [14] = test: Drug metabolism in human liver microsomes assessed as formation of 5-hydroxy saxagliptin at 10 uM after 30 mins by LC-MS/MS analysis in presence of 1-aminobenzotriazole
Liver microsome [15] = test: Drug metabolism in human liver microsomes assessed as formation of 5-hydroxy saxagliptin at 1 uM after 30 mins by LC-MS/MS analysis in presence of ketoconazole and troleandomycin
[16] = substrate: N#C[C@@H]1C[C@@H]2C[C@@H]2N1C(=O)[C@@H](N)C12CC3CC(CC(O)(C3)C1)C2; test: Drug metabolism in assessed as human CYP3A5-mediated formation of 5-hydroxy saxagliptin Michaelis-Menten kinetic analysis; assay type: ADME
In short: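 M2 formation kinetics measured in triplicate at twelve saxagliptin concentrations from 1 to 800 µM. Enzyme source was pooled HLM (0.25 mg/ml, 30 min, 37°C) or expressed CYP3A4 or CYP3A5 (10 pmol/ml, 10 min). Incubations contained 1 mM NADPH and 2 mM MgCl2 in phosphate buffer pH 7.4.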

Drug excretion [1] | Drug excretion [2] | Drug excretion [3] | Drug excretion [4] | Drug excretion [5] | Drug excretion [6] | Drug excretion [7] | Drug excretion [8] | Drug excretion [9] | Drug excretion [10] | Drug excretion [11] | Drug metabolism (Liver microsome [12]) | Drug metabolism (Liver microsome [13]) | Drug metabolism (Liver microsome [14]) | Drug metabolism (Liver microsome [15]) | Molecule | Km [16] | Vmax [16]
68.15% | 3.26% | 1.9% | 1.6% | 74.89% | 7.22% | 8.46% | 2.86% | 1.13% | 2.39% | 22.05% | metabolite_detected | metabolite_not_detected | metabolite_not_detected | metabolite_not_detected | N#C[C@@H]1C[C@@H]2C[C@@H]2N1[14C](=O)[14C@@H](N)C12CC3CC(CC(O)(C3)C1)C2 | – | –
– | – | – | – | – | – | – | – | – | – | – | – | – | – | – | Cytochrome P450 3A5 (Homo sapiens) (protein) MDLIPNLAVETWLLLAVSLVLLYLYGTRTHGLFKRLGIPGPTPLPLLGNVLSYRQGLWKFDTECYKKYGKMWGTYEGQLPVLAITDPDVIRTVLVKECYSVFTNRRSLGPVGFMKSAISLAEDEEWKRIRSLLSPTFTSGKLKEMFPIIAQYGDVLVRNLRREAEKGKPVTLKDIFGAYSMDVITGTSFGVNIDSLNNPQDPFVESTKKFLKFGFLDPLFLSIILFPFLTPVFEALNVSLFPKDTINFLSKSVNRMKKSRLNDKQKHRLDFLQLMIDSQNSKETESHKALSDLELAAQSIIFIFAGYETTSSVLSFTLYELATHPDVQQKLQKEIDAVLPNKAPPTYDAVVQMEYLDMVVNETLRLFPVAIRLERTCKKDVEINGVFIPKGSMVVIPTYALHHDPKYWTEPEEFRPERFSKKKDSIDPYIYTPFGTGPRNCIGMRFALMNMKLALIRVLQNFSFKPCKETQIPLKLDTQGLLQPEKPIVLKVDSRDGTLSGE | 252 µM | 2.4e-05 µmol/min
